The list is not random: actives were taken first. Their share in the collection is about 3.5%.
RGS4 pot = potentiators or activators of RGS4; 0.92% of 310,000 active; HEK293 M3R/inducible RGS4, carbachol calcium flux Fluo4; stronger effect = lower value; B-score at 10 µM;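 active = B-score of the integrated calcium signal more than 4 SD below the library mean, with starting fluorescence not abnormally high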;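 note: negative B-score means reduced calcium response which marks RGS4 activation or potentiation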
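Detection: kinetic calcium fluorescence imaging with Fluo4-AM dye, 2 µM / Material: HEK293 cells with stable M3R and inducible RGS4 / Schedule: recording 10 s baseline at 1 Hz, 100 s post-agonist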
RGS4 block = inhibitors of human RGS4; P49798; HEK293 M3R/RGS4 inducible, Fluo-4 calcium flux; stronger effect = higher value; triggered by carbachol at its EC20; B-score at 10 µM; 0.45% of 310,000 active; AID 463165;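 active = B-score, a plate-corrected calcium signal, over three deviations above library mean, with baseline fluorescence within five deviations of library mean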;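 note: RGS4 expression induced by doxycycline in cells with stable M3 receptor; B-score is computed from the integrated fluorescence ratio over baseline after carbachol; higher B-score means a larger calcium signal and so more RGS4 inhibition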
Target sequence (P49798 whole entry, looked up): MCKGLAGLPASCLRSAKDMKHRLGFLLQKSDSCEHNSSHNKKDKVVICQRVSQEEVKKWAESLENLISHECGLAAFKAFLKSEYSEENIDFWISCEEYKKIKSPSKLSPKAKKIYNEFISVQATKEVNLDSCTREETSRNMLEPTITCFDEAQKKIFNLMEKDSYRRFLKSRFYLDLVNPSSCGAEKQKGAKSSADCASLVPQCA
MrgX1 allo act = human MrgX1 positive allosteric modulation, primary screen. Q96LB2. MrgX1-HEK293, Fluo-4 calcium flux, FDSS; stronger effect = higher value. B-score at 10 µM. 0.63% of 310,000 active;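 active = plate-corrected calcium response at least 3 library SD above typical, normal starting fluorescence, not activating the receptor alone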;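 note: compound read alongside a low EC10 to EC30 dose of BAM8-22 agonist; peak minus trough fluorescence over baseline measured at the second addition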
Target sequence (Q96LB2 whole entry, looked up): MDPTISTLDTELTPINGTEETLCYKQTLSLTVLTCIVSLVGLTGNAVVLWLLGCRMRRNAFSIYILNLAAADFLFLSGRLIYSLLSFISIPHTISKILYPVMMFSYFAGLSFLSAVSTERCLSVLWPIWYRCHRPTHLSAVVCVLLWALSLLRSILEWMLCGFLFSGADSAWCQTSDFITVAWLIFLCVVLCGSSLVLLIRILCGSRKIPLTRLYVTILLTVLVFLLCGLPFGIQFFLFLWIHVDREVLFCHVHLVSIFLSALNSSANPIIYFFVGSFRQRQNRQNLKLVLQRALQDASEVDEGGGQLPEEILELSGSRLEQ
MrgX1 antagonist = human MrgX1 receptor antagonism, primary screen; MRGX1-HEK293 calcium flux, Fluo-4, BAM8-22 antagonism; stronger effect = lower value; B-score at 10 µM; 1.3% of 310,000 active; AID 588676;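 active = calcium-response B-score plate-corrected more than 3 library SD below zero, starting fluorescence within 5 deviations, no agonist response on first addition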;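 note: peak minus trough fluorescence over baseline after final BAM8-22 challenge near maximal dose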
MrgX1 ag = agonists of human MrgX1 receptor; 0.44% of 310,000 active; MrgX1-HEK293 cells, Fluo-4 calcium fluorescence, agonist mode; stronger effect = higher value; AID 588627; B-score at 10 µM; Q96LB2;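 active = calcium response B-score plate-corrected fluorescence ratio at least 3 library SD, with starting fluorescence B-score inside 5 SD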
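Material – MrgX1-expressing HEK293 cells · Input – 15,000 cells seeded per well · Dosing – compound as first of three additions · Times – overnight seeding, then 1 h dark dye loading · Measured by – kinetic Fluo-4 NW fluorescence of intracellular calcium · Read-out – B-scored fluorescence response ratio · Benchmarks – positive and negative control wells on each plate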
Of the large screens only hits and unclear results are named; the others gave an inactive call.

COc1cc(C)c(Cl)cc1S(=O)(=O)NCc1ccccn1	none
Cc1cc(C)cc(OCCNC(=O)c2cc(S(=O)(=O)N3CCOCC3)ccc2F)c1	none
CN1CCC(N(C)CC(=O)Nc2ccc3c(c2)OC(F)(F)O3)CC1	RGS4 pot -7.4
CC(C)Cc1ccc(C(C)C(=O)OCC(=O)c2c[nH]c3ccccc23)cc1 (configuration not stated)	RGS4 pot -7.34
CC1=C(C(=O)N2CCCC(N3CCN(c4ccccc4F)CC3)C2)OCCO1 (configuration not stated)	none
Cc1nc(N2CCN(c3ccccn3)CC2)c2c(C)c(C(=O)Nc3ccc(F)cc3Cl)sc2n1	RGS4 pot -7.4
c1ccc2nc3ccccc3nc2c1	none
Cc1ccc(C(=O)Nc2nnc(S(=O)(=O)N3CCCCCC3)s2)cc1	none
Cc1ncc(CN2CCC(C(=O)Nc3cccc(-c4cscn4)c3)CC2)cn1	none
O=C(O)CN1C(=O)/C(=C/c2cccc(Cl)c2)Oc2ccccc21	none
Cc1ccoc1C(=O)NCCNc1ccc(Cl)cc1[N+](=O)[O-]	MrgX1 antagonist -5.1
Cc1cc(-c2ccccc2)nc(N/N=C/c2ccc(O)cc2O)n1	RGS4 pot -7.2
CCOc1ccc(C(CC(=O)O)NC(=O)COc2ccccc2)cc1OC (configuration not stated)	MrgX1 antagonist -5.82
Cc1c(CCC(=O)NCCCN2CCCC2=O)c(=O)oc2c(C)c(O)ccc12	none
O=c1c2c3c(sc2ncn1/N=C/c1ccc([N+](=O)[O-])o1)CCCC3	RGS4 block 5.24
CC[N+](C)(CC)CCOC(=O)C(O)(c1ccccc1)C1CCCCC1 (configuration not stated)	none
CCN1C(=O)CS/C1=C(\C#N)S(=O)(=O)c1ccccc1	MrgX1 ag 41
CC(O)(C#CCN1CCCCC1)c1ccccc1 (configuration not stated)	none
NNC(=O)Nc1cccc(C(F)(F)F)c1	MrgX1 allo act 12
Cc1nc2c(oc3ccc(Cl)cc32)c(=O)[nH]1	none
CC(C)NC(=O)c1ccccc1NC(=O)/C=C/c1cccc([N+](=O)[O-])c1	MrgX1 antagonist -4.5
COCCCN1CCN(C2Cc3ccccc3Sc3ccc(Cl)cc32)CC1 (configuration not stated)	none
COc1ccc(OCC(O)Cn2cnc(-c3ccc(Br)cc3)c2)cc1 (configuration not stated)	none
OC1(c2cccs2)CN(c2ccc(Br)cc2)C2=[N+]1CCCS2 (configuration not stated)	RGS4 pot -7.17, MrgX1 allo act 13.3
Nc1nc(CN2CCN(c3ccccc3F)CC2)nc(N2CCCc3ccccc32)n1	none
O=C1c2ccccc2-c2cccc(NS(=O)(=O)c3ccc(C(F)(F)F)cc3)c21	RGS4 pot -6.97
O=C(Cc1c(O)c2ccccc2[nH]c1=O)NC1CCCCCC1	none
CNC(=S)NCc1ccc2[nH]c(C)cc2c1	none
OCCCCNCc1ccc(OCc2ccccc2Cl)cc1	RGS4 pot -7.01
O=C1N(c2ccc3c(c2)OCCO3)C(c2ccccc2)C1(F)F (configuration not stated)	MrgX1 allo act 6.9
O=C(NCCCNC(=O)c1cnccn1)c1ccc(Br)cc1	none
O=C(Nc1ccccc1C(=O)O)c1ccc(NC(=O)c2ccc(Br)o2)cc1	none
O=C1OC[C@H](Cc2ccc3c(c2)OCO3)/C1=C\c1ccc2c(c1)OCO2	MrgX1 antagonist -4.6
CC(=O)NC(=S)Nc1ccc([N+](=O)[O-])cc1C	MrgX1 antagonist -8.04
COc1ccccc1NC(=S)N/N=C/c1ccc(O)cc1	MrgX1 allo act 9
Fc1cccc(F)c1-n1c(CN2CCCC2)csc1=S	MrgX1 antagonist -5.1
Cc1ccc(S(=O)(=O)CC(O)COc2ccc(C#N)cc2)cc1 (configuration not stated)	none
C=CCn1c(-c2ccc([N+](=O)[O-])cc2)n[nH]c1=S	RGS4 pot -7.68
C=CCSc1nnc(NC(=O)CN2C(=O)NC3(CCCC3)C2=O)s1	none
CCN1C(=O)/C(=C2\SC(=S)N(c3c(C)n(C)n(-c4ccccc4)c3=O)C2=O)c2ccccc21	none
Cc1c(C(=O)Nc2ccc(Cl)cc2)c2ccccn2c1C(=O)c1ccc([N+](=O)[O-])cc1	RGS4 pot -8.21
COCCN(Cc1ccccc1)C(=O)c1cc(-c2ccc(OC)c(OC)c2)nc2ccccc12	RGS4 pot -8.7
C=CCn1c(=O)c(C(=O)NCCNCC)c(O)c2ccccc21	none
COc1cc(/C=C(\C#N)c2nc(-c3cc4ccccc4oc3=O)cs2)ccc1O	MrgX1 antagonist -9.2
CCOC(=O)c1sc(=S)n(Cc2ccccc2)c1N	MrgX1 ag 47.3
COC(=O)c1cc2occc2n1Cc1nc(-c2ccccc2Cl)oc1C	RGS4 pot -7.5
CCOc1ccc(NC(=O)C(NC(=O)C2CCC(C)CC2)C(C)C)cc1 (configuration not stated)	RGS4 pot -7
O=C(O)COc1ccccc1C(Nc1cccnc1)c1cc(Cl)c2cccnc2c1O (configuration not stated)	none (no result: MrgX1 allo act, MrgX1 antagonist, MrgX1 ag)
Cc1ccc2cc(CN(CCc3ccccc3)C(=S)NCCCN(C)C)c(=O)[nH]c2c1	MrgX1 allo act 6.6
O=C(CSCc1c(Cl)cccc1Cl)Nc1ccc2c(c1)OCO2	RGS4 pot -7.5
COc1cccc(CNC(=O)c2ccccc2NC(=O)C2=C(C)OCCS2)c1OC	none
CCOC(=O)C(Cc1ccccc1)NC(=O)Cn1nnc(-c2ccc(SC)cc2)n1 (configuration not stated)	MrgX1 antagonist -6.9
COc1ccc(C(=O)C2CCN(CC(=O)Nc3ccc(C)cc3)CC2)cc1	none
Cc1cc([N+](=O)[O-])nn1CCCC(=O)NCc1ccc(F)cc1	MrgX1 allo act 14
O=C(COC(=O)c1ccccc1N1C(=O)C2C3CCC(C3)C2C1=O)c1ccccc1 (configuration not stated)	none
CC(=O)c1cnc(Nc2cccc(C)c2)s1	none
Cc1cccc(C(=O)NC(=S)NCc2ccccc2)c1	none
CC(NC(=O)c1ccc(CS(=O)(=O)c2ccc(Cl)cc2)o1)c1ccc2c(c1)OCCO2 (configuration not stated)	RGS4 pot -7.39
Cc1cc(/C=N/n2c(COc3ccccc3C)nc3ccccc3c2=O)c(O)c([N+](=O)[O-])c1	MrgX1 antagonist -6.5
Cc1nn(-c2ccccc2)c(Cl)c1/C=C1\SC(=S)NC1=O	MrgX1 antagonist -4.9
Brc1ccc(-c2csc3ncnc(-n4nnc5ccccc54)c23)cc1	none

High-throughput results (PubChem)
